The test system of assay [1] is 3T3-L1. Put plainly: Inhibition of adipocyte differentiation in mouse 3T3L1 cells assessed as inhibition of 2 deoxy-D[3H]glucose uptake at 0.1 mg/ml […] by scintillation counter relative to control. The class given is functional.
Assay [2] concerns 3T3-L1. Put plainly: Inhibition of adipocyte differentiation in mouse 3T3L1 cells assessed as inhibition of 2 deoxy-D[3H]glucose uptake at 0.05 mg/ml […] by scintillation counter relative to control. It counts as functional.
In assay [3] the target is T1, Solute carrier family 2, facilitated glucose transporter member 4 (Homo sapiens) (UniProt P14672).
T1 sequence (whole entry): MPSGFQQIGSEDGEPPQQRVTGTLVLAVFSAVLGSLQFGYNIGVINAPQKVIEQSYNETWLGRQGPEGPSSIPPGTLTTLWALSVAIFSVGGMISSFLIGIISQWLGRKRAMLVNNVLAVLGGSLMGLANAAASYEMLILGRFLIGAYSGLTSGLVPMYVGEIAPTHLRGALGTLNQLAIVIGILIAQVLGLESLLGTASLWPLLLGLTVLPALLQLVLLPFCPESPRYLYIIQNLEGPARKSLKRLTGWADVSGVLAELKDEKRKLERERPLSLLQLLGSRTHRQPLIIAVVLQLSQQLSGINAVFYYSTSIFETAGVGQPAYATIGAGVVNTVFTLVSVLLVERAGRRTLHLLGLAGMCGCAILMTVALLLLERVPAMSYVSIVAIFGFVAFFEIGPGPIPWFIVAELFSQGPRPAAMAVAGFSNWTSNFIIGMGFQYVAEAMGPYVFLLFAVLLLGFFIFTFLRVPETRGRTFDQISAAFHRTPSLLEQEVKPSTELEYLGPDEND
Put plainly: Stimulation of GLUT4 glucose transport.

Assay [4] concerns 3T3-L1. The assay can be described thus: Inhibition of adipocyte differentiation in mouse 3T3L1 cells assessed as inhibition of 2 deoxy-D[3H]glucose uptake at 0.01 mg/ml […] by scintillation counter relative to control. The class given is functional.
The target of assay [5] is T2, Peroxisome proliferator-activated receptor alpha (Homo sapiens) (UniProt Q07869).
T2 sequence (whole entry): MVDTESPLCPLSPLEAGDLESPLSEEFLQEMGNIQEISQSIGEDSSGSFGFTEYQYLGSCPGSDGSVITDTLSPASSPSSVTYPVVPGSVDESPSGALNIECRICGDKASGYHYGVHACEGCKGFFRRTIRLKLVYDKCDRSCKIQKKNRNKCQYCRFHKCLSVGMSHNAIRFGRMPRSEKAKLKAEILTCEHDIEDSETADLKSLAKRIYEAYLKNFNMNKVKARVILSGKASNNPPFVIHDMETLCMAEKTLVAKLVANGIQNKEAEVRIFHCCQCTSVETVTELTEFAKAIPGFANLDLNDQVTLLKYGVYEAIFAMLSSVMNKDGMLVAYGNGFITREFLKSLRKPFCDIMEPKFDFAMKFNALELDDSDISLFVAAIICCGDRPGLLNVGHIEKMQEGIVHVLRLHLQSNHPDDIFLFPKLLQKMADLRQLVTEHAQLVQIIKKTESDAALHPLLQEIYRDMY
Put plainly: Activation of PPARalpha transfected into HEK cells at 100 uM by luciferase assay. It counts as cell-based. The settings on record: HEK293. In outline:
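HEK cells in DMEM with 10% FBS, 1% penicillin-streptomycin and 2 mM L-glutamine at 37 °C, 5% CO2. Seeded at 80 000/well 24 h before PEI transfection (1 µg plasmid, 4 h). Compounds dissolved in DMSO and added in supplemented DMEM for 48 h. Lysate luciferase read by luminometer, normalized to β-gal, relative to DMSO control. Three independent runs; mean ± SD.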

For assay [6], the system named is 3T3-L1. Put plainly: Inhibition of adipocyte differentiation in mouse 3T3L1 cells assessed as inhibition of 2 deoxy-D[3H]glucose uptake at 0.5 mg/ml after 15 mins by scintillation counter relative to control. It counts as functional.
Assay [7] concerns 3T3-L1. The assay can be described thus: Inhibition of adipocyte differentiation in mouse 3T3L1 cells assessed as inhibition of 2 deoxy-D[3H]glucose uptake at 1 mg/ml […] by scintillation counter relative to control. It counts as functional.
Assay [8] relates to 3T3-L1. Put plainly: Inhibition of adipocyte differentiation in mouse 3T3L1 cells assessed as inhibition of 2 deoxy-D[3H]glucose uptake at 0.2 mg/ml […] by scintillation counter relative to control. It counts as functional.

The source made the active and inactive calls. The calls are words filed in the database; no cut-off is given here.

The record followed here is ChEMBL document CHEMBL1154829, “Iridoids from Fraxinus excelsior with adipocyte differentiation-inhibitory and PPARalpha activation activity” (2010).

Regarding `C/C=C1\[C@H](O[C@@H]2O[C@H](CO)[C@@H](O)[C@H](O)[C@H]2O)OC=C(C(=O)OC)[C@H]1CC(=O)O`, in the assay with 3T3-L1 [1], the inhibition (as a rule, the relative decrease from the control value, in per cent) at 100 µg/mL is -85.2%. For the same compound, the inhibition at 50 µg/mL in the assay with 3T3-L1 [2] is -34.8%. Moreover, in assay [3], the activation entry is “inactive”. In addition, the inhibition at 10 µg/mL in the assay on 3T3-L1 [4] is -7.9%.

`C/C=C1\[C@H](O[C@@H]2O[C@H](CO)[C@@H](O)[C@H](O)[C@H]2O)OC=C(C(=O)OC)[C@H]1CC(=O)OC` [OLEOSIDE DIMETHYL ESTER]: the inhibition at 100 µg/mL in the assay with 3T3-L1 [1] is -81%. In addition, the inhibition at 50 µg/mL in the assay with 3T3-L1 [2] is -7.3%. The activation result in assay [3] was “inactive”. This compound also yielded an Activity in assay [5] of 27.9%. Further, the inhibition at 10 µg/mL in the assay on 3T3-L1 [4] amounted to 78.2%.

As to `C/C=C1/[C@H](O[C@@H]2O[C@H](CO)[C@@H](O)[C@H](O)[C@H]2O)OC=C(C(=O)OC)[C@H]1CC(=O)OCCc1ccc(O)cc1` [LIGSTROSIDE], the inhibition at 100 µg/mL in the assay with 3T3-L1 [1] is -9.8%. Further, the inhibition at 50 µg/mL with 3T3-L1 [2] is -76.4%. In addition, the activation result in assay [3] is “inactive”. Further, the inhibition at 10 µg/mL with 3T3-L1 [4] was -9.3%.

Consider `O=C(O)C1CN2C(N1)[C@H](O)[C@@H](O)[C@H](O)[C@H]2CO` (stereo partly drawn), for which the inhibition at 500 µg/mL with 3T3-L1 [6] was -10.4%. Also, the inhibition at 50 µg/mL in the assay with 3T3-L1 [2] worked out at 2.3%. The activation result in assay [3] is “inactive”. For the same compound, in assay [5], the Activity is 21%. For the same compound, the inhibition at 1000 µg/mL in the assay on 3T3-L1 [7] is -2.1%. Further, the inhibition at 200 µg/mL with 3T3-L1 [8] is -8.3%.

Take `C/C=C1/[C@H](O[C@@H]2O[C@H](CO[C@@H]3O[C@H](CO)[C@@H](O)[C@H](O)[C@H]3O)[C@@H](O)[C@H](O)[C@H]2O)OC=C(C(=O)OC)[C@H]1CC(=O)OCCc1ccc(O)cc1` [EXCELSIDE B]: the inhibition at 500 µg/mL in the assay with 3T3-L1 [6] was -22.7%. In addition, the inhibition at 50 µg/mL with 3T3-L1 [2] is -16.7%. For the same compound, the activation result in assay [3] was “inactive”. In assay [5], this compound came in with an Activity of 24.8%. Besides, in the assay with 3T3-L1 [7], the inhibition at 1000 µg/mL was -24.3%. The inhibition at 200 µg/mL in the assay on 3T3-L1 [8] is -30.8%.

Regarding `C/C=C1/[C@H](O[C@@H]2O[C@H](CO[C@@H]3O[C@H](CO)[C@@H](O)[C@H](O)[C@H]3O)[C@@H](O)[C@H](O)[C@H]2O)OC=C(C(=O)OC)[C@H]1CC(=O)OC` [EXCELSIDE A], the inhibition at 100 µg/mL with 3T3-L1 [1] is -16.6%. For the same compound, the inhibition at 50 µg/mL with 3T3-L1 [2] was found to be 30.9%. The activation result in assay [3] is “inactive”. For the same compound, the inhibition at 10 µg/mL with 3T3-L1 [4] was 102%.

With `C/C=C1\C(CC(=O)OC[C@H]2O[C@@H](OCCc3ccc(O)cc3)[C@H](O)[C@@H](O)[C@@H]2O)C(C(=O)OC)=CO[C@H]1O[C@@H]1O[C@H](CO)[C@@H](O)[C@H](O)[C@H]1O` (stereo partly drawn) [NUZHENIDE], the inhibition at 500 µg/mL with 3T3-L1 [6] was -27.9%. Also, the inhibition at 50 µg/mL with 3T3-L1 [2] is -15.2%. The activation entry in assay [3] is “inactive”. For the same compound, the Activity in assay [5] worked out at 12.2%. Also, in the assay with 3T3-L1 [7], the inhibition at 1000 µg/mL was -38.2%. Also, the inhibition at 200 µg/mL in the assay with 3T3-L1 [8] was -28.3%.

On to `C/C=C1/[C@H](O[C@@H]2O[C@H](CO)[C@@H](O)[C@H](O[C@@H]3O[C@H](CO)[C@@H](O)[C@H](O)[C@H]3O)[C@H]2O)OC=C(C(=O)OC)[C@H]1CC(=O)Oc1ccc(CCO)cc1`, for which the inhibition at 100 µg/mL in the assay on 3T3-L1 [1] was -49.7%. Also, in the assay with 3T3-L1 [2], the inhibition at 50 µg/mL is -17.1%. In addition, the inhibition at 10 µg/mL with 3T3-L1 [4] was 77.6%.
